High-throughput results: PubChem, several laboratories
Most compounds without a hit are left out; they make up all but 1.6% or so of the library.
SUMO1 PPI mod: SUMO1-SIM interaction modulation | P63165 | SUMO1 binding to a labelled peptide, TR-FRET, 1 h | inhibition, % at 20 µM | actives 0.33% (n = 360,000); in the data active = inhibition above about 37%
Target sequence (P63165 whole entry, looked up): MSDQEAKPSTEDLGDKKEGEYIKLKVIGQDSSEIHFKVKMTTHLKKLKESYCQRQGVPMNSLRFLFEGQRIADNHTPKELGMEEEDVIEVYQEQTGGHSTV
F508del corr: CFTR F508del correction in bronchial cells | CFBE cells, YFP halide quenching; stimulated with forskolin plus potentiator P3; % fluorescence drop versus neutral controls | actives 0.36% (n = 350,000) | activity (quench increase), % at 7.58 µM | AID 720511;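 active = mean added fluorescence quench of at least 8% versus neutral control, with both replicates also reaching 8%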;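 also: cells transiently co-express mutant CFTR-F508del with the halide-sensitive YFP; corrector assay measuring rescue of mutant channel to the surface after 24 h compound exposure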
Scp-1 inhibitor: Scp-1 (human) phosphatase inhibition; Recombinant Scp1, phosphopeptide, malachite green phosphate absorbance; AID 493091; actives 0.88% (n = 340,000); inhibition, % at 20 µM; Q9GZU7;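 active = inhibition above about 50% at 20 µM, limit read from the data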;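 also: plate controls were DMSO wells with enzyme for no effect and wells lacking enzyme for full effect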
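System: SCP-1 catalytic domain; Reagent: Phospho 17-mer peptide substrate; Doses: one concentration, 20 µM, with 1.0% DMSO; Incubation: 45 min room-temperature reaction, 5 min colour, 30 min stabiliser; Signal: Phosphate-binding colour reagent, absorbance read at 630 nm.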
LMPTP inh: blocks human LMPTP phosphatase; AID 651560; actives 0.22% (n = 360,000); recombinant LMPTP-A, OMFP fluorogenic substrate, fluorescence intensity; inhibition, % at 20 µM;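 active = compounds that cut the enzyme signal by at least half of the control window in the single-dose screen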;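 also: plate controls were DMSO wells with enzyme plus substrate for no effect and substrate without enzyme for full effect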
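Test system: LMPTP-A phosphatase enzyme. Amount: LMPTP-A at 0.625 nM final in the reaction. Reagent: OMFP substrate, 400 µM final. Times: 50 min at room temperature. Signal: endpoint fluorescence intensity from OMFP dephosphorylation. Read-out basis: % inhibition. Benchmarks: no-enzyme and uninhibited controls.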
STEP inh: STEP (human) phosphatase inhibition; P54829; recombinant STEP, OMFP fluorogenic substrate, fluorescence; inhibition, % at 20 µM; actives 0.25% (n = 360,000); AID 588621;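 active = inhibition at 20 µM, scaled per plate between control wells, above about 37%, limit read from the data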;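 also: 0% = DMSO with enzyme and substrate and 100% = substrate only without enzyme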
Target sequence (P54829 whole entry, looked up): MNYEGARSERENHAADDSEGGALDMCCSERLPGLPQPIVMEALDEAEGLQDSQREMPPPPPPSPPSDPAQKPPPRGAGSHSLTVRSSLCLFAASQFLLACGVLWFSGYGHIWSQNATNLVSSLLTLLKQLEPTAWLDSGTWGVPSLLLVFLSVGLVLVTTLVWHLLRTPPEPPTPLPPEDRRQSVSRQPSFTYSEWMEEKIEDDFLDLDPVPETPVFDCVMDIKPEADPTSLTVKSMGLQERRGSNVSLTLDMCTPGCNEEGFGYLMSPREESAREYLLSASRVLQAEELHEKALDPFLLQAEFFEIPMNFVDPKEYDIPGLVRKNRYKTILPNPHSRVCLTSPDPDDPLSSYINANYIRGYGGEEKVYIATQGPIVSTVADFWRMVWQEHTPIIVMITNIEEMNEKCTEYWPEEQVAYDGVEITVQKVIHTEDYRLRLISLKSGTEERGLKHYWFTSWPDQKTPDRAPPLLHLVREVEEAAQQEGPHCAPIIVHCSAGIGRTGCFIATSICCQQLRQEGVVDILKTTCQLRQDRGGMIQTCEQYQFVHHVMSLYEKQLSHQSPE
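medium = Bis-Tris buffer pH 6.0, 2.5 mM DTT, 0.005% Tween 20 | test system = STEP (striatal-enriched tyrosine phosphatase) enzyme, cell-free | measure = normalized % inhibition | compound dosing = 20 µM, 1% DMSO | also added = 25 µM OMFP | schedule = reaction 20 min, ambient temperature | measured by = fluorescence read at 480 nm ex / 540 nm em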
DNMT1 inh: DNMT1 (human) enzyme inhibition | AID 588458 | DNMT1 molecular beacon, Hinp1I cleavage, fluorescence | inhibition (reported as % activation of signal), % at 10 µM | P26358 | actives 0.83% (n = 360,000); in the data active = inhibition above about 50%
Scp1 confirm: confirmation of human Scp-1 phosphatase inhibitors; AID 540281; actives 61% (n = 2,500); recombinant SCP-1 catalytic domain, phosphate release, malachite green absorbance; shares compounds with Scp-1 inhibitor; inhibition, % at 20 µM;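 also: plate controls were DMSO with enzyme for no effect and buffer wells lacking enzyme for full effect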
MG interference: colorimetric interference in Scp-1 counter-screen | shares compounds with Scp-1 inhibitor | Colorimetric interference counterscreen, malachite green absorbance 630 nm | apparent inhibition (interference), % at 20 µM | 2,500 tested, under 10 active;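 also: compounds added after enzyme reaction finished so only phosphate colour detection is probed; plate controls were DMSO wells with completed Scp-1 reaction for no effect and substrate wells lacking enzyme for full effect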
Scp-1 Tm shift: Scp-1 (human) binding by thermal shift; Recombinant SCP1, Sypro Orange thermal shift Tm; thermal shift relative to vanadate control, % at 40 µM; actives 25% (n = 1,500); shares compounds with Scp-1 inhibitor;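 active = substances whose mean melting-temperature shift, as a percentage of the reference inhibitor's shift, reaches about 5.3%, limit read from the data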;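 also: 0% = Tm of DMSO wells and 100% = Tm with sodium orthovanadate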
Active calls of the source: *.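 The calls were made as follows, unless noted: active = inhibition of at least 30% at 20 µM; inactive = the rest.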

What do the screens show for `COc1ccc2c3c([nH]c2c1)[C@H](CO)N(C(=O)c1ccc(F)cc1)CC31CN(C(=O)NC(C)C)C1`?
F508del corr: -2

What do the screens show for `O=c1[nH]c(CSc2nnc(Nc3ccccc3)s2)nc2ccccc12`?
SUMO1 PPI mod: -3; F508del corr: 3; Scp-1 inhibitor: -8; LMPTP inh: 0; STEP inh: -1; DNMT1 inh: 14

Results for CO[C@@H]1CN(C)C(=O)c2ccc(NS(=O)(=O)c3ccc(F)cc3)cc2OC[C@@H](C)N(C)C[C@H]1C ?
F508del corr: 2

Results for C/C(=N\Nc1nncc2ccccc12)c1ccc(C(C)(C)C)cc1 ?
SUMO1 PPI mod: -6; Scp-1 inhibitor: 57*; LMPTP inh: 4; STEP inh: 1; DNMT1 inh: -2; Scp1 confirm: -7; MG interference: -5

How did COc1cc(C(=S)N2CCCC2)ccc1O do in these assays?
SUMO1 PPI mod: 14; Scp-1 inhibitor: -6; LMPTP inh: -1; STEP inh: 0; DNMT1 inh: -2

Results for CC=Cc1ccc2n(c1=O)C[C@H]1[C@H](CO)[C@@H](C(=O)N(C)C)[C@@H]2N1CC1CCCC1 (mixture of isomers) ?
F508del corr: 5

Results for COc1ccccc1-c1cnc2c(c1)C(=O)N([C@@H](C)CO)C[C@@H](C)[C@H](CN(C)C(=O)c1ccncc1)O2 ?
F508del corr: 0

What do the screens show for `O=C(Cc1ccccc1)Nc1cccc(-c2nc3ncccc3o2)c1`?
SUMO1 PPI mod: -3; Scp-1 inhibitor: 68*; LMPTP inh: 1; STEP inh: -1; DNMT1 inh: -2; Scp1 confirm: 5; MG interference: -8

What do the screens show for `O=C1NC(=Nc2ccccc2)S/C1=C\c1cccnc1`?
SUMO1 PPI mod: -17; F508del corr: 0; Scp-1 inhibitor: 67*; LMPTP inh: 4; STEP inh: 6; DNMT1 inh: 1; Scp1 confirm: 10; MG interference: -4

What do the screens show for `CNC[C@@H]1Oc2ccc(NC(=O)c3ccncc3)cc2CC(=O)N([C@H](C)CO)C[C@@H]1C`?
F508del corr: 1

What do the screens show for `CCOC(=O)c1ccc2c(c1)N(C)C(=O)c1ccccc1S2`?
SUMO1 PPI mod: -1; Scp-1 inhibitor: 53*; LMPTP inh: -1; STEP inh: -2; DNMT1 inh: 0; Scp1 confirm: 3; MG interference: -10

Results for Cc1nnc(SCC(=O)Nc2sccc2C#N)s1 ?
SUMO1 PPI mod: 16; F508del corr: -3; Scp-1 inhibitor: 60*; LMPTP inh: 35; STEP inh: 3; DNMT1 inh: 27; Scp1 confirm: 40*; MG interference: -11; Scp-1 Tm shift: 2

How did c1ccc(CCCCN2C(Nc3ccccc3)=NC[C@@H]2Cc2ccccc2)cc1 do in these assays?
SUMO1 PPI mod: -6; F508del corr: 0; Scp-1 inhibitor: 7; LMPTP inh: -2; STEP inh: -2; DNMT1 inh: 9

How did CO[C@H]1CN(C)C(=O)c2cc(NS(=O)(=O)c3ccc(C)cc3)ccc2OC[C@H](C)N(Cc2nccs2)C[C@H]1C do in these assays?
F508del corr: -1

How did CCOC(=O)c1ccc(Cl)c(NC(=O)c2ccc(-c3ccccc3)cc2)c1 do in these assays?
SUMO1 PPI mod: -5; F508del corr: -2; Scp-1 inhibitor: -4; LMPTP inh: -2; STEP inh: 2; DNMT1 inh: 27

What do the screens show for `COc1ccc(Br)cc1/C=C(\C(=O)O)c1ccc(S(=O)(=O)N2CCCC2)s1`?
SUMO1 PPI mod: -2; F508del corr: 0; Scp-1 inhibitor: 67*; LMPTP inh: 5; STEP inh: 3; DNMT1 inh: 42; Scp1 confirm: 60*; MG interference: -24; Scp-1 Tm shift: 6.3*

Results for CCOc1ccccc1NC(=O)C1=C(C)NC(=S)NC1c1cccs1 (stereo unspecified) ?
SUMO1 PPI mod: 0; Scp-1 inhibitor: 64*; LMPTP inh: -2; STEP inh: 0; DNMT1 inh: 3; Scp1 confirm: -10; MG interference: -11

What do the screens show for `CCOC(=O)c1sc(NC(=O)C2C3C=CC(C3)C2C(=O)O)nc1C` (stereo unspecified)?
SUMO1 PPI mod: -2; F508del corr: 1; Scp-1 inhibitor: 54*; LMPTP inh: -1; STEP inh: 22; DNMT1 inh: 24; Scp1 confirm: 42*; MG interference: -11; Scp-1 Tm shift: -1

What do the screens show for `C/C=C/C=C/C(=O)N1CC2(CC(c3cccc(NC(=O)/C=C/C)c3)=NO2)C[C@@H]1C(N)=O` (stereo partly specified)?
SUMO1 PPI mod: 18; F508del corr: -1; Scp-1 inhibitor: 56*; LMPTP inh: 0; STEP inh: -2; DNMT1 inh: 0; Scp1 confirm: 7; MG interference: -14

What do the screens show for `Cc1ccc(S(=O)(=O)N[C@H](C(=O)OCC(=O)NC(=O)NCc2ccco2)C(C)C)cc1`?
SUMO1 PPI mod: 1; F508del corr: 1; Scp-1 inhibitor: 62*; LMPTP inh: -1; STEP inh: -1; DNMT1 inh: 10; Scp1 confirm: 26; MG interference: -22

What do the screens show for `COCC(C)n1c(C)cc(C(=O)COC(=O)c2c(NC(C)=O)sc(C)c2C)c1C` (stereo unspecified)?
SUMO1 PPI mod: 7; Scp-1 inhibitor: 80*; LMPTP inh: 33; STEP inh: 35; DNMT1 inh: 29; Scp1 confirm: 42*; MG interference: -4; Scp-1 Tm shift: -9

What do the screens show for `Cc1nc(NCc2ccco2)c2c(C)c(C)sc2n1`?
SUMO1 PPI mod: 2; Scp-1 inhibitor: -6; LMPTP inh: 4; STEP inh: -1; DNMT1 inh: 2

What do the screens show for `CNC(=O)C[C@@H]1CC[C@@H]2[C@@H](COc3ccc(NC(=O)C4CC4)cc3C(=O)N2C)O1`?
F508del corr: 3
